Runt-SMMHC FRET: inhibitors of RUNX1 Runt–CBFb-SMMHC binding, primary screen, biochemical, FRET, Cerulean-Runt, Venus-CBFb-SMMHC, uHTS; inhibition, % at 20 µM; Cerulean-Runt/Venus-CBFb-SMMHC FRET ratio 530/480, 1 h; 220,000 compounds, 0.74% hits; Runt-related transcription factor 1 (Homo sapiens) + Core-binding factor subunit beta …; AID 1434, 2008;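 active = mean inhibition across duplicate retests at 20 µM reaching about 50%, limit read from the data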;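 also: 0% = DMSO wells and 100% = wells with excess untagged CBFb-SMMHC; inhibitors lower the FRET ratio by blocking Runt binding to CBFb-SMMHC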
Target sequence (Q01196 whole entry, looked up): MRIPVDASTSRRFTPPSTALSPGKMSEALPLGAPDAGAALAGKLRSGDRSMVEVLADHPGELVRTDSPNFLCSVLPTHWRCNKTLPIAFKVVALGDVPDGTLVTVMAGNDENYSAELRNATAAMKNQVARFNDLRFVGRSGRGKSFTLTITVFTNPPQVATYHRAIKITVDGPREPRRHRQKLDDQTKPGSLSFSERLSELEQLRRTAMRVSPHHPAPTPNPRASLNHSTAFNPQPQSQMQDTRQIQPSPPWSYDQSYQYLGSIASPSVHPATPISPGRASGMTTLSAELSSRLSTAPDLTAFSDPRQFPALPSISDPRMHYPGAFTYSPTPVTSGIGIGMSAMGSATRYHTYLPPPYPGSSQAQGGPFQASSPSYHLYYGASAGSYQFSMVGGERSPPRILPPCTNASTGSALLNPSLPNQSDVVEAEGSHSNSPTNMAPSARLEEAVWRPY
Target sequence (Q13951 whole entry, looked up): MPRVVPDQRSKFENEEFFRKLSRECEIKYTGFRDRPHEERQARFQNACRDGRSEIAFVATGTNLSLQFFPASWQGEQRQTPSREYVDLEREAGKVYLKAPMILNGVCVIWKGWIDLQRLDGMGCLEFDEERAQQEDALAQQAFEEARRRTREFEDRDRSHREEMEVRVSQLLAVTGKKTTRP
TNF death inh: inhibitors of TNF-alpha triggered necroptosis, primary screen, cell-based, Jurkat FADD-/-, single concentration; Jurkat FADD-/- TNF necroptosis rescue, ATP luminescence, 24 h; 0 = TNF only, 100 = no-TNF cells; activation (protection from cell death), % at 10 µM; 220,000 compounds, 0.068% hits; AID 463075, 2010;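 active = activation, meaning protection from cell death, of at least 50% relative to plate controls; inactive = activation below 50%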;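 also: necroptosis triggered by 40 ng/mL TNF-alpha added together with compound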
L929 necroptosis: inhibitors of zVAD-triggered necroptosis, primary screen, L929 cells; L929 zVAD necroptosis rescue, ATP luminescence, 24 h; with zVAD 60 µM; viability rescue, % at 10 µM; 220,000 compounds, 0.38% hits;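 active = activation, scaled between plate controls, above about 75%, limit read from the data; inactive = activation under that limit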;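 also: 0% = zVAD with DMSO and 100% = DMSO alone without zVAD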
Runt-CBFb FRET: inhibitors of RUNX1 Runt–CBFb binding, primary screen, biochemical, FRET, Cerulean-Runt, Venus-CBFb, uHTS. Runt-related transcription factor 1 (Homo sapiens) + Core-binding factor subunit beta …. Cerulean-Runt/Venus-CBFb FRET ratio 530/480, 1 h. inhibition, % at 20 µM. 220,000 compounds, 0.46% hits;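 active = inhibition over about 50% at 20 µM in the single-dose screen, limit read from the data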;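 also: 0% = DMSO wells and 100% = excess unlabeled CBFb competitor control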
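Assay system: Cerulean-Runt domain fusion protein, energy donor; Signal: fluorescence energy transfer, 422 nm excitation, 530/480 nm emission; Timing: 1 h compound exposure, room temperature; Control set: unlabeled CBFb; Medium: Tris buffer pH 7.5 with salts and BSA; Compound: single test concentration of 20 µM, 1% DMSO final; Probe or stimulus: Venus-CBFb 100 nM.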
Hck Nef HTS: inhibitors of Nef-activated human Hck kinase, primary screen, biochemical, Z-Lyte FRET, 384-well, Hck-YEEI; Tyrosine-protein kinase HCK (Homo sapiens), P08631; Recombinant Hck-YEEI plus Nef, Z-Lyte FRET kinase assay; inhibition, % at 20 µM; 220,000 compounds, 0.68% hits; AID 463187, 2010;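 active = Hck-Nef kinase inhibition above about 50%, limit read from the data; inactive = inhibition below that limit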;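 also: 0% = DMSO with Hck plus Nef and 100% = Hck alone without Nef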
RanGTP-Imp inh: inhibitors of RanGTP-importin-beta interaction, primary screen, biochemical, FRET, CFP-Ran, YFP-importin-beta, homogeneous | Ran GTPase (GTP-bound) - importin-beta complex | cell-free CFP-Ran/YFP-importin-beta FRET ratio | inhibition, % (test concentration not listed) | 300,000 compounds, 1.1% hits;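 active = more than half of the replicate wells show a fall in the fluorescence ratio signal beyond about 16%, limit read from the data, passing the limit was not always enough; inconclusive = exactly half of the replicate wells pass the set limit; inactive = fewer than half of replicates pass the limit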;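 also: 0% = DMSO wells and 100% = Ran loaded with GDP instead of GTP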
* marks the source's active call; other numbers are inactive results; ? = inconclusive; / = no result shown; + = active, no number. Sampled rows, rich in hits. Any-hit rate of the full collection: about 2.1%.

SMILES | Runt-SMMHC FRET | TNF death inh | L929 necroptosis | Runt-CBFb FRET | Hck Nef HTS | RanGTP-Imp inh
Cc1nn(-c2ccccc2)c2c1P(=O)(O)/C(=C1\N(C)c3ccccc3C1(C)C)C=N2 | -62.6 | -1.3 | 0.1 | -47.2 | -0.3 | 28.7*
CCOC(=O)c1ccc[n+](CC(=O)c2ccc(OC)cc2)c1 | -5.7 | 1.0 | -0.4 | -0.8 | 8.1 | 6.7
Cc1cc(C(=O)COc2cccc3cccnc23)c(C)n1C | -1.9 | -1.4 | 0.5 | 4.2 | 1.3 | 89.6*
COCCNC(=O)/C(C#N)=C/c1c(N2CCN(c3ccccc3)CC2)nc2ccccn2c1=O | / | / | / | / | / | 5.4
O=C(NCc1ccccc1)C1=C[C@@H](C2CC2)C[C@@H](OCCCCO)O1 | -5.4 | 1.0 | 0.4 | -0.9 | 7.1 | -3.3
Oc1ccc(-c2csc(-c3ccccc3)n2)cc1O | 52.3* | -12.6 | 13.6 | 37.0 | -0.6 | -4.4
O=C(Nc1cccc(-c2nc3cccnc3s2)c1)c1cccnc1Cl | 5.4 | -7.2 | 0.8 | -1.1 | 19.6 | 1.8
COc1ccc(OC)c(NC(=O)[C@@]2(CC(=O)O)CC(/C=C/c3ccccc3)=NO2)c1 | / | / | / | / | / | -0.8
CCOC(=O)C(=O)Nc1cccc(C(=O)OCC)c1 | 0.7 | -0.1 | 0.6 | -0.3 | 1.1 | -1.0
CCNC(=O)/C(C#N)=C/c1c(N2CC(C)OC(C)C2)nc2ccccn2c1=O (stereo unspecified) | 77.2* | 1.5 | 0.2 | 104.1* | 2.6 | -0.1
COc1ccc(S(=O)(=O)N2CCCC(C(=O)NCc3ccco3)C2)cc1OC (stereo unspecified) | / | / | / | / | / | 0.1
Fc1ccccc1-c1ccc(/C=N/Nc2nc3ccccc3[nH]2)o1 | 76.7* | -1.9 | 0.7 | 19.9 | 10.9 | /
CCOc1cc(NS(=O)(=O)c2ccc(Cl)cc2)c(OCC)cc1NC(=O)CC(C)C | 8.8 | 0.5 | 0.3 | 0.4 | 1.3 | ?
COc1cccc(N2CCN(c3nc(-c4ccccc4C)cc(=O)[nH]3)CC2)c1 | / | / | / | / | / | 0.0
CCOc1cc(C2C(C(=O)OC)=CN(Cc3ccc(Cl)cc3)C=C2C(=O)OC)ccc1O | / | / | / | / | / | 5.8
COCCn1nnnc1SCC(=O)c1ccccc1 | -1.6 | 3.1 | 1.6 | 83.7* | -3.6 | 0.1
CCc1c(C)c(C#N)c2nc3ccccc3n2c1NCCN(C)C | 26.1 | 1.9 | 0.2 | 15.5 | 14.1 | ?
CC(C)Sc1nsc2nc(=O)c(/C=C3\C=Nc4ccccc43)c(N)n12 | 59.2* | -0.2 | 3.7 | 17.8 | -25.3 | 33.1*
CN(C)CC1CCCCC1OC(=O)c1ccc(Cl)cc1 (stereo unspecified) | 2.2 | 2.8 | -0.1 | -0.2 | -1.8 | 2.2
CC(C)c1ccc(/C=C2\Oc3c(ccc(O)c3CN3CCN(C)CC3)C2=O)cc1 | 87.5* | 0.3 | 0.9 | -114.4 | -35.5 | /
COc1ccccc1NC(=O)CNC(=O)c1ccccc1 | -0.1 | 0.8 | 0.0 | 0.6 | 13.8 | 2.1
Cc1cc(-c2nc(C)c(C(=O)NN)s2)no1 | 0.4 | 0.7 | 0.4 | -0.7 | -1.3 | -1.9
O=C(NCc1ccccc1)N1CCNCC1 | / | / | / | / | / | -1.8
O=C(Nc1ccc(N2CCOCC2)cc1)Nc1ccc2nc(-c3ccco3)c(-c3ccco3)nc2c1 | 11.0 | -9.9 | 15.7 | 11.6 | 9.6 | 25.7*
N#Cc1c(NCCCO)nc(-c2ccco2)c2c1CCCC2 | -10.7 | -0.7 | 0.9 | -0.1 | 140.5* | 7.7
SMILES | Runt-SMMHC FRET | TNF death inh | L929 necroptosis | Runt-CBFb FRET | Hck Nef HTS | RanGTP-Imp inh
CCN(CC)c1ccc(NS(=O)(=O)c2ccc(OC)cc2)cc1 | 13.2 | -0.2 | 1.4 | 20.9 | 13.6 | -1.1
Cc1sc2ncnc(Sc3nnc4sc5ccccc5n34)c2c1C | -5.3 | -3.2 | 0.5 | -0.1 | -0.7 | 1.2
C/C(=N\NC(=O)c1nnn(-c2nonc2N)c1-c1ccc2c(c1)OCO2)c1ccc(C)cc1 | / | / | / | / | / | 9.5
O=C(COc1ccccc1)Nc1cccc(-c2nc3ccccc3[nH]2)c1 | -3.4 | 3.9 | 7.1 | -1.4 | 4.6 | 7.0
O=C(Oc1c(CN2CCOCC2)cc(Cl)c2cccnc12)c1ccccc1F | 3.5 | -10.6 | 6.6 | -0.6 | 1.3 | 33.3*
Cc1ccc(C(=O)Oc2ccc3ccc(=O)oc3c2)cc1 | / | / | / | / | / | -1.5
C=CCNC(=O)C(C#N)c1nc2ccccc2nc1N1CCCCCC1 (stereo unspecified) | 65.0* | 1.0 | 2.1 | 35.0 | 1.9 | 73.7*
O=C(Nc1ccc(F)c(F)c1)C1CCCN(S(=O)(=O)c2cnc[nH]2)C1 (stereo unspecified) | / | / | / | / | / | 4.1
Cc1ccccc1-c1ccc(/C=C2/SC(N3CCOCC3)=NC2=O)o1 | -42.3 | -2.3 | 4.5 | -20.8 | 9.9 | 20.2*
Cn1cc(CN2CCC[C@H]2CO)c(-c2cccc(Cl)c2)n1 | 4.3 | 1.3 | 1.4 | -0.8 | 18.9 | 110.4*
COc1ccc2c3c([nH]c2c1)C1CC2C(CC(O)C(OC)C2C(=O)O)CN1CC3 (stereo unspecified) | -7.5 | 0.1 | 1.0 | -0.7 | 11.0 | 28.0*
Cc1ccc(N2C(=O)C3C4C=CC(CC4)C3C2=O)cc1[N+](=O)[O-] (stereo unspecified) | / | / | / | / | / | -0.8
CSc1ccccc1NC(=O)c1cc2c(=O)n3ccccc3nc2s1 | / | / | / | / | / | 71.5*
COc1ccc(Cn2c(S(=O)(=O)CC(N)=O)nc3ccccc32)cc1[N+](=O)[O-] | -1.5 | 2.7 | 2.0 | 2.6 | -7.7 | -4.5
Cc1ccccc1OCC(=O)Nc1ccc(N2CCN(C)CC2)c(Cl)c1 | / | / | / | / | / | 1.7
CN1CCN(C2=C(Cl)C(=O)N(c3ccc(Cl)c(Cl)c3)C2=O)CC1 | 23.4 | -2.6 | 0.9 | 11.9 | -3.0 | -3.9

Source: PubChem (several laboratories)
